Data on 2 compounds can be found in ChEMBL document CHEMBL4359895, “Discovery and biological evaluation of darolutamide derivatives as inhibitors and down-regulators of wild-type AR and the mutants” (Eur J Med Chem, 2019).

Activity calls are given as the source filed them. The calls are words filed in the database; no cut-off is given here.

The subject of data set [1] is LNCaP. The data set can be described thus: Inhibition of AR splice variant 7 mutant expression in human LNCAP cells at 5 to 20 uM incubated for 24 hrs by Western blot analysis analysis. The class given is functional, cell-based. The gist of the method: (§1)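 LNCaP, VCaP and 22Rv1 cells grown in medium with 10% (v/v) FBS. Treated with compounds or DMSO for 24 h. AR-full and AR splice-variant protein then assessed by western blot.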

Data set [2] concerns CWR22R. Put plainly: Inhibition of AR splice variant 7 mutant expression in human 22Rv1 cells at 10 to 30 uM incubated for 24 hrs by Western blot analysis analysis. In kind it is functional, cell-based. The essentials: as §1
For orientation: Immunoblotting shows a protein as a band on a membrane.

The test system of data set [3] is LNCaP. The data set can be described thus: Inhibition of AR mRNA level in human LNCAP cells at 5 to 20 uM incubated for 24 hrs by qRT-PCR analysis. The class given is functional, cell-based. The essentials:
(§2)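 LNCaP, VCaP and 22Rv1 cells treated with DMSO or compounds for 24 h. AR-full and AR-V7 mRNA measured by qRT-PCR and normalised to GAPDH. Mean ± SD, n = 3, compared with DMSO by two-tailed t test.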
(Real-time PCR tracks product formation cycle by cycle.)

Data set [4] relates to VCaP. Put plainly: Inhibition of AR splice variant 7 mutant gene expression in human VCaP cells at 10 to 30 uM incubated for 24 hrs by qRT-PCR analysis. The class given is functional, cell-based. The gist of the method: as §2
Data set [5] deals with CWR22R. The data set can be described thus: Inhibition of AR splice variant 7 mutant gene expression in human 22Rv1 cells at 10 to 30 uM incubated for 24 hrs by qRT-PCR analysis. In kind it is functional, cell-based. The gist of the method:
as §2

A short description of data set [6]: Toxicity in BALB/c mouse xenografted with castration-resistant human VCaP cells assessed as weight loss at 30 to 60 mg/kg, po administered for 40 days. The class given is organism-based. The note with it: in vivo, 960 h. The gist of the method: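 Castration-resistant VCaP xenografts in male BALB/c nude mice. Animals treated once daily for 40 days, with a vehicle group included.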
(In general: In xenograft studies the graft and the host belong to different species.)

Data set [7] deals with CWR22R. The data set can be described thus: Inhibition of AR splice variant 7 mutant expression in human 22Rv1 cells at 10 to 40 uM incubated for 24 hrs by Western blot analysis analysis. In kind it is functional, cell-based. The gist of the method: as §1
For data set [8], the system named is LNCaP. Put plainly: Inhibition of AR splice variant 7 mutant expression in human LNCAP cells at 5 to 30 uM incubated for 24 hrs by Western blot analysis analysis. The class given is functional, cell-based. The essentials:
as §1

In data set [9] the test system is CWR22R. Put plainly: Inhibition of AR mRNA level in human 22Rv1 cells at 10 to 40 uM incubated for 24 hrs by qRT-PCR analysis. In kind it is functional, cell-based. The essentials: as §2
The subject of data set [10] is VCaP. Put plainly: Inhibition of AR splice variant 7 mutant expression in human VCaP cells at 10 to 40 uM incubated for 24 hrs by Western blot analysis analysis. The class given is functional, cell-based. The gist of the method: as §1
For data set [11], the system named is CWR22R. The data set can be described thus: Inhibition of AR splice variant 7 mutant gene expression in human 22Rv1 cells at 10 to 40 uM incubated for 24 hrs by qRT-PCR analysis. The class given is functional, cell-based. The gist of the method: as §2

On to `C[C@@H](Cn1ccc(-c2ccc(C#N)c(Cl)c2)n1)Nc1cccc2ncccc12`, for which the inhibition result in [1], in data set [2], in data set [3], in [4] and in [5] was “Active” in each case.

For `C[C@@H](Cn1ccc(-c2ccc(C#N)c(Cl)c2)n1)Nc1ncnc2nc[nH]c12`, the Activity result in [6] is reported as “Non-Toxic”. Moreover, the inhibition entry in [7], in data set [8], in [9], in [10] and in [11] was “Active” each time.
